# Assay results: article PMC3351161 (Nucleic Acids Research, 2012)
# Where no end group is shown, it is not given here. [ ]: non-standard residue; d: D form. pT = C[C@@H](OP(=O)(O)O)[C@H](N)C(=O)O
# T1: Mdc1 fragment M-1 (amino acids 1–124), GST fusion (human, UniProt Q14676 1-124)
# T1 sequence (looked up): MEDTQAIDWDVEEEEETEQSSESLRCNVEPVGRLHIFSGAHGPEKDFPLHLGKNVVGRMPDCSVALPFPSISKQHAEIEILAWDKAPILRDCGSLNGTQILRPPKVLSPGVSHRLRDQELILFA
# B1: Mdc1 (1–800): tagged N-terminal Mdc1 fragment lacking the BRCT domains (protein)
# chain: MEDTQAIDWDVEEEEETEQSSESLRCNVEPVGRLHIFSGAHGPEKDFPLHLGKNVVGRMPDCSVALPFPSISKQHAEIEILAWDKAPILRDCGSLNGTQILRPPKVLSPGVSHRLRDQELILFADLLCQYHRLDVSLPFVSRGPLTVEETPRVQGETQPQRLLLAEDSEEEVDFLSERRMVKKSRTTSSSVIVPESDEEGHSPVLGGLGPPFAFNLNSDTDVEEGQQPATEEASSAARRGATVEAKQSEAEVVTEIQLEKDQPLVKERDNDTKVKRGAGNGVVPAGVILERSQPPGEDSDTDVDDDSRPPGRPAEVHLERAQPFGFIDSDTDAEEERIPATPVVIPMKKRKIFHGVGTRGPGAPGLAHLQESQAGSDTDVEEGKAPQAVPLEKSQASMVINSDTDDEEEVSAALTLAHLKESQPAIWNRDAEEDMPQRVVLLQRSQTTTERDSDTDVEEEELPVENREAVLKDHTKIRALVRAHSEKDQPPFGDSDDSVEADKSSPGIHLERSQASTTVDINTQVEKEVPPGSAIIHIKKHQVSVEGTNQTDVKAVGGPAKLLVVSLEEAWPLHGDCETDAEEGTSLTASVVADVRKSQLPAEGDAGAEWAAAVLKQERAHEVGAQGGPPVAQVEQDLPISRENLTDLVVDTDTLGESTQPQREGAQVPTGREREQHVGGTKDSEDNYGDSEDLDLQATQCFLENQGLEAVQSMEDEPTQAFMLTPPQELGPSHCSFQTTGTLDEPWEVLATQPFCLRESEDSETQPFDTHLEAYGPCLSPPRAIPGDQHPESPVHTEPM
# modifications: left off: HA/FLAG on one copy and Myc on the other, C-terminal, kept
# B2: wild-type Mdc1–FHA (27–138) (domain or fragment, human, UniProt Q14676 27-138, looked up)
# chain: NVEPVGRLHIFSGAHGPEKDFPLHLGKNVVGRMPDCSVALPFPSISKQHAEIEILAWDKAPILRDCGSLNGTQILRPPKVLSPGVSHRLRDQELILFADLLCQYHRLDVSLP
# Columns and labels:
# Mdc1 [1] = experiment: Peptide pull-down from HeLa nuclear extract; assay type: binding, human; settings: peptide coupled to magnetic beads, SDS-PAGE, western blot
# RAD50 = experiment: Peptide pull-down from HeLa nuclear extract; assay type: binding, human; settings: peptide coupled to magnetic beads; band at ∼150 kDa
# [2] = tested on: Mdc1 BRCT domains (M-8 GST-fragment); experiment: Phosphopeptide pull-down with GST fragment M-8; assay type: binding, human; settings: bacterially expressed GST-fusion
# [3] = tested on: Mdc1 FHA domain (M-1 GST-fragment); experiment: Phosphopeptide pull-down with GST fragment M-1; assay type: binding, human; settings: bacterially expressed GST-fusion
# MRE11 = experiment: Peptide pull-down from HeLa nuclear extract; assay type: binding, human; settings: peptide coupled to magnetic beads; band at ∼80 kDa
# Mdc1 [4] = molecular target: Mdc1 (UniProt Q14676); experiment: Strep-Tactin pull-down, SILAC LC-MS/MS; settings: reference: wild type FHA fragment; sites T4
# Mdc1 1-800 = Mdc1 1-800 (UniProt Q14676); experiment: anti-Flag co-IP, anti-Myc blot; settings: reference: wild type; sites T4
# endogenous Mdc1 = experiment: Co-immunoprecipitation of Flag-tagged Mdc1; assay type: cell-based, human; settings: 293T cells, with or without IR (10 Gy)
# How it was run: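 HEK 293T cells in D-MEM with 10% FCS and streptomycin/penicillin were transfected (FuGene 6 or calcium phosphate) with FLAG-tagged human Mdc1 residues 1–800 in pcDNA3.1(+). IR was given in an X-ray cabinet at 5–10 Gy/min. Complexes were captured on anti-FLAG M2 affinity gel and probed for endogenous Mdc1.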
# Myc-tagged Mdc1 (1–800) = experiment: Co-immunoprecipitation of Flag- and Myc-tagged Mdc1; assay type: cell-based, human; settings: transiently transfected 293T cells, anti-Flag IP, anti-Myc immunoblot
# How it was run: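 Human Mdc1 residues 1–800, C-terminally tagged with HA/FLAG or Myc, in a pcDNA3.1(+) vector. HEK 293T cells grown in D-MEM with 10% FCS and streptomycin/penicillin (100 U/ml). Transfected with FuGene 6 or calcium phosphate. Immunoprecipitation on anti-FLAG M2 affinity gel; Myc-tagged partner detected by immunoblot with rabbit polyclonal c-Myc antibody.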
# SEC-MALS = molecular target: the molecule itself; experiment: SEC-MALS
# [5] = molecular target: T1, Mdc1 fragment M-1 (amino acids 1–124), …; experiment: pull-down
# Sequence of Mdc1 (UniProt Q14676) (Q14676 1-154 T4A): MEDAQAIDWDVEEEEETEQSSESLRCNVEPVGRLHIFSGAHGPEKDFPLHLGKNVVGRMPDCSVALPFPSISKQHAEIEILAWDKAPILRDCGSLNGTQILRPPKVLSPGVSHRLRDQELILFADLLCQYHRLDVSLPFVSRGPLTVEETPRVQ
molecule,measurement,setting,value
MED[pT]QAIDWDAE[KBtn] [pThr-4 phosphopeptide],Mdc1 pulled down from HeLa nuclear extract,Mdc1 [1],efficiently pulled down
same,Mdc1 pulled down from HeLa nuclear extract,Mdc1 [1]; listed as phosphopeptide,pulled down by the phosphopeptide only
same,RAD50 pulled down from HeLa nuclear extract,RAD50,pulled down by the phosphopeptide only
same,binding of C-terminal BRCT-repeat region GST-fusion,[2],no significant interaction detectable
same,binding of FHA domain GST-fusion,[3],bound tightly and specifically
same,MRE11 pulled down from HeLa nuclear extract,MRE11,pulled down by the phosphopeptide only
Mdc1 1-154 (from UniProt Q14676) T4A FHA fragment,binding against the reference,Mdc1 [4],weaker
Mdc1 1-800 (from UniProt Q14676) T4A,binding against the reference,Mdc1 1-800,weaker
B1,co-immunoprecipitation with endogenous Mdc1,endogenous Mdc1,exclusively in extracts prepared from IR-treated cells
same,interaction of Flag-tagged with Myc-tagged Mdc1 (1–800),Myc-tagged Mdc1 (1–800),efficiently interacted
B2,stoichiometry N,SEC-MALS,2
"MED[pT]QAIDWDVE (peptide, UniProt Q14676 1-12, looked up)",binding result,[5],binds
